From ChEMBL document CHEMBL1149549, “Orally active antimalarials: synthesis and bioevaluation of a new series of steroid-based 1,2,4-trioxanes against multi-drug resistant malaria in mice” (Bioorg Med Chem Lett, 2007)

Experiments:
[1] = system: Plasmodium yoelii; experiment: Antimalarial activity as reduced parasitaemia (%) against multidrug-resistant Plasmodium yoelii infected Swiss mice (Mus musculus) at 96 mg/kg peroral dose after 4 days; assay type: functional; parameters: scale not given: the % may be the effect or the level left; details: route oral
In short: (§1)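 Colony-bred Swiss mice (25 ± 1 g) inoculated with 1×10^6 parasitized RBC on day 0, five per dose group. Dosed orally in groundnut oil (0.1 ml), days 0–3, as two divided doses daily. Parasitaemia read from thin blood smears. Day-4 suppression = [(C−T)/C]×100 against the control group; 100% means parasites below the detection limit. β-Arteether was the positive control.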

[2] = system: Mus musculus; experiment: Survival of multidrug-resistant Plasmodium yoelii infected Swiss mice (Mus musculus) at 96 mg/kg, perorally after 28 days; assay type: ADME, organism-based; parameters: dose 96 mg/kg, route oral; details: in vivo, po, 672 h
In short: (§2)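 Swiss mice (25 ± 1 g) infected on day 0 with 1×10^6 parasitized RBC, five per dose. Given the drug orally in groundnut oil (0.1 ml), split into two daily doses on days 0–3. Parasitaemia followed by thin blood smears from day 4 to 28. Mice surviving beyond day 28 were scored as protected, expressed as the percent of treated mice. β-Arteether was the positive control.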

[3] = system: Plasmodium yoelii; experiment: Antimalarial activity as reduced parasitaemia (%) against multidrug-resistant Plasmodium yoelii infected Swiss mice (Mus musculus) at 48 mg/kg peroral dose after 4 days; assay type: functional; parameters: scale not given: the % may be the effect or the level left; details: route oral; in short: as §1
[4] = system: Mus musculus; experiment: Survival of multidrug-resistant Plasmodium yoelii infected Swiss mice (Mus musculus) at 48 mg/kg, perorally after 28 days; assay type: ADME, organism-based; parameters: dose 48 mg/kg, route oral; details: in vivo, po, 672 h; in short: as §2
[5] = system: Plasmodium yoelii; experiment: Antimalarial activity as reduced parasitaemia (%) against multidrug-resistant Plasmodium yoelii infected Swiss mice (Mus musculus) at 24 mg/kg peroral dose after 4 days; assay type: functional; parameters: scale not given: the % may be the effect or the level left; details: route oral

| SMILES | Activity [1] | Activity [2] | Activity [3] | Activity [4] | Activity [5] |
| --- | --- | --- | --- | --- | --- |
| C=C(c1ccc(F)cc1)C1COC2(CC[C@@]3(C)C(CC[C@H]4[C@@H]5CC[C@H]([C@H](C)CCCC(C)C)[C@@]5(C)CC[C@@H]43)C2)OO1 (stereo partly specified) | 14.8% | Not Active |  |  |  |
| C=C(c1ccc(Cl)cc1)C1COC2(CC[C@@]3(C)C(CC[C@H]4[C@@H]5CC[C@H]([C@H](C)CCCC(C)C)[C@@]5(C)CC[C@@H]43)C2)OO1 (stereo partly specified) | 43.4% | Not Active |  |  |  |
| C=C(c1ccc(OC)cc1)C1COC2(CC[C@@]3(C)C(CC[C@@H]4[C@@H]3CC[C@@]3(C)[C@H]4OCC34CC[C@@H](C)CO4)C2)OO1 (stereo partly specified) | 36.1% | Not Active |  |  |  |
| C=C(c1ccc(F)cc1)C1COC2(CC[C@@]3(C)C(CC[C@H]4[C@@H]5CC[C@H](C(C)=O)[C@@]5(C)CC[C@@H]43)C2)OO1 (stereo partly specified) | 100% |  | 100% |  |  |
| C=C(c1ccc(Br)cc1)C1COC2(CC[C@@]3(C)C(CC[C@H]4[C@@H]5CC[C@H](C(C)=O)[C@@]5(C)CC[C@@H]43)C2)OO1 (stereo partly specified) | 100% |  | 100% |  |  |
| C=C(c1ccccc1)C1COC2(CC[C@@]3(C)C(CC[C@@H]4[C@@H]3CC[C@]3(C)C([C@H](C)CCCC(C)C)CC[C@@H]43)C2)OO1 (stereo partly specified) | 73% | Not Active |  |  |  |
| C=C(c1ccc(C)cc1)C1COC2(CC[C@@]3(C)C(CC[C@H]4[C@@H]5CC[C@H]([C@H](C)CCCC(C)C)[C@@]5(C)CC[C@@H]43)C2)OO1 (stereo partly specified) | 27.4% | Not Active |  |  |  |
| C=C(c1ccc(Br)cc1)C1COC2(CC[C@@]3(C)C(CC[C@H]4[C@@H]5CC[C@H]([C@H](C)CCCC(C)C)[C@@]5(C)CC[C@@H]43)C2)OO1 (stereo partly specified) | 26.1% | Not Active |  |  |  |
| C=C(c1ccc(Cl)cc1)C1COC2(CC[C@@]3(C)C(CC[C@H]4[C@@H]5CC[C@H](C(C)=O)[C@@]5(C)CC[C@@H]43)C2)OO1 (stereo partly specified) | 100% |  | 100% |  |  |
| C=C(c1ccc(OC)cc1)C1COC2(CC[C@@]3(C)C(CC[C@H]4[C@@H]5CC[C@H]([C@H](C)CCCC(C)C)[C@@]5(C)CC[C@@H]43)C2)OO1 (stereo partly specified) | 53.5% | Not Active |  |  |  |
| C=C(c1ccc(OC)cc1)C1COC2(CC[C@@]3(C)C(CC[C@H]4[C@@H]5CC[C@H](C(C)=O)[C@@]5(C)CC[C@@H]43)C2)OO1 (stereo partly specified) | 100% | Active | 100% |  |  |
| C=C(c1ccc(C)cc1)C1COC2(CC[C@@]3(C)C(CC[C@@H]4[C@@H]3CC[C@@]3(C)[C@H]4OCC34CC[C@@H](C)CO4)C2)OO1 (stereo partly specified) | 50.7% | Not Active |  |  |  |
| C=C(c1ccc(F)cc1)C1COC2(CC[C@@]3(C)C(CC[C@@H]4[C@@H]3CC[C@@]3(C)[C@H]4OCC34CC[C@@H](C)CO4)C2)OO1 (stereo partly specified) | 45.1% | Not Active |  |  |  |
| C=C(c1ccc(Cl)cc1)C1COC2(CC[C@@]3(C)C(CC[C@@H]4[C@@H]3CC[C@@]3(C)[C@H]4OCC34CC[C@@H](C)CO4)C2)OO1 (stereo partly specified) | 71.7% | Not Active |  |  |  |
| C=C(c1ccccc1)C1COC2(CC[C@@]3(C)C(CC[C@H]4[C@@H]5CC[C@H](C(C)=O)[C@@]5(C)CC[C@@H]43)C2)OO1 (stereo partly specified) | 100% |  | 100% |  |  |
| C=C(c1ccc(C)cc1)C1COC2(CC[C@@]3(C)C(CC[C@H]4[C@@H]5CC[C@H](C(C)=O)[C@@]5(C)CC[C@@H]43)C2)OO1 (stereo partly specified) | 100% |  | 100% |  |  |
| CCO[C@H]1O[C@@H]2O[C@@]3(C)CC[C@H]4[C@H](C)CC[C@@H]([C@H]1C)[C@@]24OO3 [ARTEMOTIL] |  |  | 100% | Active | 100% |
